Values after ≈ are worked out from the molar mass of the structure shown.
Experiments:
Assay type in all cases: functional
[1] = tested on: Enterococcus faecalis; assay: Antimicrobial activity against beta-lactamase producing Enterococcus faecalis TX5070 isolate by agar dilution method
Procedure, shortened: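 Starting inoculum was 10⁴ CFU/spot, and E. faecalis ATCC 29212 served as control. Drug was diluted in 9.9% glacial acetic acid plus 1% DMSO.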

[2] = tested on: Enterococcus faecalis; assay: Antimicrobial activity against vancomycin A-resistant Enterococcus faecalis TX2784 isolate by agar dilution method
Procedure, shortened: (§1)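 Agar dilution MIC on Mueller-Hinton agar II per CLSI, standard inoculum 10⁴ CFU/spot; drug dissolved in 9.9% glacial acetic acid plus 1% DMSO. Control strains E. faecalis ATCC 29212, S. aureus ATCC 29213, E. coli 25922.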

[3] = tested on: Enterococcus faecalis; assay: Antimicrobial activity against beta-lactamase producing Enterococcus faecalis TX0630 isolate by agar dilution method; procedure, shortened: as §1
[4] = tested on: Enterococcus faecalis; assay: Antimicrobial activity against vancomycin B-resistant Enterococcus faecalis TX2484 isolate by agar dilution method; procedure, shortened: as §1
[5] = tested on: Enterococcus faecalis; assay: Antimicrobial activity against beta-lactamase producing vancomycin-resistant Enterococcus faecalis TX0614 isolate at 10^7 […]
Procedure, shortened: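 High-inoculum MIC by broth dilution in Mueller-Hinton broth at 10⁷ CFU/ml (per ml in broth, not per spot).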

[6] = tested on: Enterococcus faecalis; assay: Bactericidal activity against vancomycin B-resistant Enterococcus faecalis TX2484 isolate assessed as decrease in viable count after 24 hrs
Procedure, shortened: (§2)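 Time-kill in 20 ml BHI broth, starting inoculum 10⁷ CFU/ml from overnight culture. Viable counts at 0, 4 and 24 h by plating on BHI agar after centrifuging 1-ml samples and resuspending in 0.9% saline to remove carryover. Detection limit 10 CFU/ml. Bactericidal = ≥3-log₁₀ CFU/ml drop over 0–24 h. Two to four runs per strain.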

[7] = tested on: Enterococcus faecalis; assay: Antimicrobial activity against beta-lactamase producing vancomycin-resistant Enterococcus faecalis isolates by agar dilution method; procedure, shortened: as §1
[8] = tested on: Enterococcus faecalis; assay: Antimicrobial activity against beta-lactamase producing vancomycin-resistant Enterococcus faecalis TX0614 isolate at 10^4 CFU/spot; procedure, shortened: as §1
[9] = tested on: Enterococcus faecalis; assay: Antimicrobial activity against beta-lactamase producing vancomycin-resistant Enterococcus faecalis TX0638 isolate at 10^4 CFU/spot; procedure, shortened: as §1
[10] = tested on: Enterococcus faecalis; assay: Antimicrobial activity against beta-lactamase producing Enterococcus faecalis TX0630 isolate at 10^4 CFU/spot
Procedure, shortened: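 Agar dilution MIC on Mueller-Hinton agar II following CLSI recommendations, with a standard inoculum of 10⁴ CFU/spot. Drug was diluted in 9.9% glacial acetic acid plus 1% DMSO. Control strains were E. faecalis ATCC 29212, S. aureus ATCC 29213 and E. coli 25922. Isolates were recovered from −80°C frozen stocks.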

[11] = tested on: Enterococcus faecalis; assay: Antimicrobial activity against beta-lactamase producing vancomycin-resistant Enterococcus faecalis TX0921 isolate at 10^4 CFU/spot; procedure, shortened: as §1
[12] = tested on: Enterococcus faecalis; assay: Antimicrobial activity against Enterococcus faecalis TX0645 isolate at 10^4 CFU/spot; procedure, shortened: as §1
[13] = tested on: Enterococcus faecalis; assay: Bactericidal activity against vancomycin A-resistant Enterococcus faecalis TX2784 isolate assessed as decrease in viable count after 24 hrs; procedure, shortened: as §2

Compound | MIC [1] | MIC [2] | MIC [3] | MIC [4] | MIC [5] | log10CFU/ml [6] | MIC50 [7] | MIC90 [7] | MIC [8] | MIC [9] | MIC [10] | MIC [11] | MIC [12] | log10CFU/ml [13]
CN[C@H](CC(C)C)C(=O)N[C@H]1C(=O)N[C@@H](CC(N)=O)C(=O)N[C@H]2C(=O)N[C@H]3C(=O)N[C@H](C(=O)N[C@H](C(=O)O)c4cc(O)cc(O)c4-c4cc3ccc4O)[C@H](O)c3ccc(c(Cl)c3)Oc3cc2cc(c3O[C@@H]2O[C@H](CO)[C@@H](O)[C@H](O)[C@H]2O[C@H]2C[C@](C)(N)[C@H](O)[C@H](C)O2)Oc2ccc(cc2Cl)[C@H]1O [VANCOMYCIN] | 8 µg/mL (≈ 5.52 µM) | > 256 µg/mL | 0.5 µg/mL (≈ 0.345 µM) | > 256 µg/mL | – | – | – | – | – | – | – | – | – | –
Nc1nc(/C(=N/O)C(=O)N[C@@H]2C(=O)N3C(C(=O)O)=C(/C=C4\CCN([C@@H]5CCNC5)C4=O)CS[C@H]23)ns1 [CEFTOBIPROLE] | 0.125 µg/mL (≈ 0.234 µM) | 0.25 µg/mL (≈ 0.468 µM) | 0.25 µg/mL (≈ 0.468 µM) | 0.5 µg/mL (≈ 0.935 µM) | 2 µg/mL (≈ 3.74 µM) | >3 | 0.25 µg/mL (≈ 0.468 µM) | 1 µg/mL (≈ 1.87 µM) | 1 µg/mL (≈ 1.87 µM) | 0.25 µg/mL (≈ 0.468 µM) | 0.125 µg/mL (≈ 0.234 µM) | 0.25 µg/mL (≈ 0.468 µM) | 0.25 µg/mL (≈ 0.468 µM) | >3
CC1(C)S[C@@H]2[C@H](NC(=O)[C@H](N)c3ccccc3)C(=O)N2[C@H]1C(=O)O [AMPICILLIN] | – | 0.5 µg/mL (≈ 1.43 µM) | 1 µg/mL (≈ 2.86 µM) | 0.5 µg/mL (≈ 1.43 µM) | – | – | – | – | – | – | – | – | – | –

Reference: ChEMBL document CHEMBL1145496 (Antimicrob Agents Chemother, 2007)
